Data as given in ChEMBL document CHEMBL4665831, “Ultrapotent Inhibitor of Clostridioides difficile Growth, Which Suppresses Recurrence In Vivo” (J Med Chem, 2020).

Experiments:
[1] = tested on: Clostridioides difficile; experiment: Antimicrobial activity against Clostridioides difficile ATCC BAA 1801 assessed as reduction in microbial growth after 48 hrs by broth microdilution method; format: functional
Summary of the method: (§1)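 Broth microdilution: a 0.5 McFarland suspension was diluted in brain heart infusion supplemented (BHIS) broth to ~5 × 10^5 CFU/mL. Agents were serially diluted and plates incubated anaerobically at 37°C for 48 h.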

[2] = tested on: Clostridioides difficile; experiment: Antimicrobial activity against Clostridioides difficile NR-13432 isolate 6 assessed as reduction in microbial growth after 48 hrs by broth microdilution method; format: functional; summary of the method: as §1
[3] = tested on: Clostridioides difficile; experiment: Antimicrobial activity against Clostridioides difficile NR-13435 isolate 9 assessed as reduction in microbial growth after 48 hrs by broth microdilution method; format: functional; summary of the method: as §1
[4] = tested on: Clostridioides difficile; experiment: Antimicrobial activity against Clostridioides difficile NR-32883 P2 assessed as reduction in microbial growth after 48 hrs by broth microdilution method; format: functional; summary of the method: as §1
[5] = tested on: Clostridioides difficile; experiment: Antimicrobial activity against Clostridioides difficile NR-32891 P13 assessed as reduction in microbial growth after 48 hrs by broth microdilution method; format: functional; summary of the method: as §1
[6] = tested on: Clostridioides difficile; experiment: Antimicrobial activity against Clostridioides difficile NR-32895 P19 assessed as reduction in microbial growth after 48 hrs by broth microdilution method; format: functional; summary of the method: as §1
[7] = tested on: Clostridioides difficile; experiment: Antimicrobial activity against Clostridioides difficile NR-32904 P30 assessed as reduction in microbial growth after 48 hrs by broth microdilution method; format: functional; summary of the method: as §1
[8] = tested on: Clostridioides difficile; experiment: Antimicrobial activity against Clostridioides difficile ATCC 43255 assessed as reduction in microbial growth after 48 hrs by broth microdilution method; format: functional; summary of the method: as §1
[9] = tested on: Lactobacillus gasseri; experiment: Antibacterial activity against Lactobacillus gasseri HM-400 assessed as reduction in microbial growth after 48 hrs by broth microdilution method
Summary of the method: (§2)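 Gut commensal MICs by broth microdilution: a 0.5 McFarland suspension was diluted to ~5 × 10^5 CFU/mL in BHIS broth (Bacteroides) or MRS broth (Lactobacillus). Agents were serially diluted and incubated 48 h at 37°C. MIC was read by visual inspection of growth.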

[10] = tested on: Lactobacillus crispatus; experiment: Antibacterial activity against Lactobacillus crispatus HM-103 assessed as reduction in microbial growth after 48 hrs by broth microdilution method; summary of the method: as §2
[11] = tested on: Lactobacillus crispatus; experiment: Antibacterial activity against Lactobacillus crispatus HM-371 assessed as reduction in microbial growth after 48 hrs by broth microdilution method; summary of the method: as §2
[12] = tested on: Bacteroides fragilis; experiment: Antibacterial activity against Bacteroides fragilis HM-711 assessed as reduction in microbial growth after 48 hrs by broth microdilution method; format: organism-based; summary of the method: as §2
[13] = tested on: Bacteroides fragilis; experiment: Antibacterial activity against Bacteroides fragilis HM-709 assessed as reduction in microbial growth after 48 hrs by broth microdilution method; format: organism-based; summary of the method: as §2
[14] = tested on: Phocaeicola dorei; experiment: Antibacterial activity against Bacteroides dorei HM-719 assessed as reduction in microbial growth after 48 hrs by broth microdilution method; format: organism-based; summary of the method: as §2
[15] = tested on: Enterococcus faecalis; experiment: Antimicrobial activity against vancomycin-resistant Enterococcus […] ATCC 51299 assessed as reduction in microbial growth after 48 hrs by CLSI based broth microdilution method; format: functional
Summary of the method: (§3)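 CLSI broth microdilution: strains were grown aerobically overnight on tryptone soy agar at 37°C. A 0.5 McFarland suspension was diluted to ~5 × 10^5 CFU/mL in cation-adjusted Mueller-Hinton broth (E. coli) or tryptone soy broth (enterococci), and agents were serially diluted.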

[16] = tested on: Escherichia coli; experiment: Antimicrobial activity against Escherichia coli JW55031 harboring TolC mutant assessed as reduction in microbial growth after 48 hrs by CLSI based broth microdilution method; format: functional; summary of the method: as §3
[17] = tested on: Clostridioides difficile; experiment: Antimicrobial activity against Clostridioides difficile ATCC 43255 assessed as drug resistance by measuring frequency of mutation at 15 times of MIC after 48 hrs; format: functional
[18] = tested on: Clostridioides difficile; experiment: Antimicrobial activity against Clostridioides difficile ATCC 43255 assessed as drug resistance by measuring frequency of mutation at 20 times of MIC after 48 hrs; format: functional
[19] = tested on: Clostridioides difficile; experiment: Antibacterial activity against Clostridioides difficile ATCC 43255 infected in CDI mouse model assessed as survival rate at 10 mg/kg, po for 5 days relative to control; format: functional; details: ATCC 43255, po, 120 h, time 5 day
[20] = tested on: Clostridioides difficile; experiment: Antibacterial activity against Clostridioides difficile ATCC 43255 infected in CDI mouse model assessed as bacterial recurrence at 10 mg/kg, po for 5 days and measured on day 21 relative to control; format: functional; details: time 21 day
[21] = tested on: Enterococcus faecium; experiment: Antimicrobial activity against vancomycin-resistant Enterococcus faecium ATCC 700221 assessed as reduction in microbial growth after 48 hrs by CLSI based broth microdilution method; format: functional; summary of the method: as §3
[22] = molecular target: Cyclin-dependent kinase 2 (Homo sapiens, UniProt P24941); experiment: Inhibition of human CDK2 expressed in sf9 insect cells

Question: For COc1ccc(Cl)cc1-c1nnc(NC(=O)c2ccc(SC(F)(F)F)cc2)o1, which MIC [1] is on record?
Answer: Its MIC is 4.7 µM.

Question: With O=C(Nc1nnc(-c2ccccc2Cl)o1)c1ccc(SC(F)(F)F)cc1 as the molecule, how does the MIC [1] read?
Answer: The MIC was 10 µM.

Question: With Cc1ccc(-c2nnc(NC(=O)c3ccc(SC(F)(F)F)cc3)o2)cc1 as the molecule, how does the MIC [1] read?
Answer: The MIC was 10.5 µM.

Question: For CCc1c(Cl)c(O)c(Cl)c(O)c1C(=O)O[C@H]1[C@H](O)[C@H](OC)[C@H](OC/C2=C\C=C\C[C@H](O)/C(C)=C/[C@H](CC)[C@@H](O[C@@H]3OC(C)(C)[C@@H](OC(=O)C(C)C)[C@H](O)[C@@H]3O)/C(C)=C/C(C)=C/C[C@@H]([C@@H](C)O)OC2=O)O[C@@H]1C [FIDAXOMICIN], which MIC [1] is on record?
Answer: The MIC was 0.06 µM.

Question: What about the MIC [2] of the same molecule?
Answer: The MIC was 0.06 µM.

Question: And the MIC [3]?
Answer: Its MIC is 0.06 µM.

Question: What about the MIC [4] of the same molecule?
Answer: Its MIC is 0.03 µM.

Question: What about the MIC [5] of the same molecule?
Answer: The MIC was 0.01 µM.

Question: What about the MIC [6] of the same molecule?
Answer: Its MIC is 0.03 µM.

Question: What about the MIC [7] of the same molecule?
Answer: The MIC was 0.01 µM.

Question: And the MIC [8]?
Answer: The MIC was 0.01 µM.

Question: And the MIC [9]?
Answer: Its MIC is over 60.5 µM.

Question: And the MIC [10]?
Answer: Its MIC is over 60.5 µM.

Question: What about the MIC [11] of the same molecule?
Answer: Its MIC is over 60.5 µM.

Question: And the MIC [12]?
Answer: The MIC was over 60.5 µM.

Question: What about the MIC [13] of the same molecule?
Answer: The MIC was over 60.5 µM.

Question: And the MIC [14]?
Answer: Its MIC is over 60.5 µM.

Question: CC(C)c1ccc(-c2nnc(NC(=O)c3ccc(SC(F)(F)F)cc3)o2)cc1 was tested. Which MIC [1] did it give?
Answer: Its MIC is 314 µM.

Question: Which MIC [1] does the source give for CN[C@H](CC(C)C)C(=O)N[C@H]1C(=O)N[C@@H](CC(N)=O)C(=O)N[C@H]2C(=O)N[C@H]3C(=O)N[C@H](C(=O)N[C@H](C(=O)O)c4cc(O)cc(O)c4-c4cc3ccc4O)[C@H](O)c3ccc(c(Cl)c3)Oc3cc2cc(c3O[C@@H]2O[C@H](CO)[C@@H](O)[C@H](O)[C@H]2O[C@H]2C[C@](C)(N)[C@H](O)[C@H](C)O2)Oc2ccc(cc2Cl)[C@H]1O [VANCOMYCIN] here?
Answer: The MIC was 0.7 µM.

Question: And the MIC [2]?
Answer: Its MIC is 0.2 µM.

Question: And the MIC [3]?
Answer: Its MIC is 0.7 µM.

Question: And the MIC [4]?
Answer: The MIC was 0.4 µM.

Question: What about the MIC [5] of the same molecule?
Answer: The MIC was 0.4 µM.

Question: What about the MIC [6] of the same molecule?
Answer: The MIC was 0.7 µM.

Question: What about the MIC [7] of the same molecule?
Answer: Its MIC is 0.7 µM.

Question: What about the MIC [8] of the same molecule?
Answer: Its MIC is 0.7 µM.

Question: What about the MIC [15] of the same molecule?
Answer: The MIC was over 44.2 µM.

Question: What about the MIC [16] of the same molecule?
Answer: The MIC was over 44.2 µM.

Question: And the MIC [9]?
Answer: Its MIC is “<= 0.7 uM”.

Question: And the MIC [10]?
Answer: Its MIC is 1.4 µM.

Question: What about the MIC [11] of the same molecule?
Answer: The MIC was 1.4 µM.

Question: And the MIC [12]?
Answer: The MIC was 44.2 µM.

Question: What about the MIC [13] of the same molecule?
Answer: The MIC was 22.1 µM.

Question: What about the MIC [14] of the same molecule?
Answer: The MIC was 44.2 µM.

Question: What about the Activity [17] of the same molecule?
Answer: Its Activity is <1.1 10^-9No_unit.

Question: What about the Activity [18] of the same molecule?
Answer: Its Activity is <1.1 10^-9No_unit.

Question: And the survival at 10 mg/kg [19]?
Answer: Its survival at 10 mg/kg is 100%.

Question: What about the Activity [20] of the same molecule?
Answer: The Activity was 83.3%.

Question: How did the MIC [1] turn out when O=C(Nc1nnc(-c2cccc(C(F)(F)F)c2)o1)c1ccc(SC(F)(F)F)cc1 was run?
Answer: Its MIC is 0.04 µM.

Question: With O=C(Nc1nnc(-c2ccc(C(F)(F)F)cc2)o1)c1ccc(SC(F)(F)F)cc1 as the molecule, how does the MIC [1] read?
Answer: The MIC was 0.29 µM.

Question: Which MIC [1] does the source give for O=C(Nc1nnc(-c2cccs2)o1)c1ccc(SC(F)(F)F)cc1 here?
Answer: Its MIC is 1.4 µM.

Question: With GENTAMICIN as the molecule, how does the MIC [16] read?
Answer: Its MIC is 0.52 µM.

Question: O=C(Nc1nnc(-c2ccc(Cl)cc2Cl)o1)c1ccc(SC(F)(F)F)cc1 was tested. Which MIC [1] did it give?
Answer: The MIC was 0.07 µM.

Question: For O=C(Nc1nnc(-c2ccccn2)o1)c1ccc(SC(F)(F)F)cc1, which MIC [1] is on record?
Answer: Its MIC is 21.8 µM.

Question: For CC(=O)NC[C@H]1CN(c2ccc(N3CCOCC3)c(F)c2)C(=O)O1 [LINEZOLID], which MIC [21] is on record?
Answer: Its MIC is 3 µM.

Question: And the MIC [15]?
Answer: The MIC was 3 µM.

Question: And the MIC [16]?
Answer: The MIC was 47.4 µM.

Question: How did the MIC [1] turn out when O=C(Nc1nnc(-c2ccccc2)o1)c1ccc(SC(F)(F)F)cc1 was run?
Answer: The MIC was 5.5 µM.

Question: With COc1ccc(-c2nnc(NC(=O)c3ccc(SC(F)(F)F)cc3)o2)cc1 as the molecule, how does the MIC [1] read?
Answer: Its MIC is 10.1 µM.

Question: With COc1cccc(-c2nnc(NC(=O)c3ccc(SC(F)(F)F)cc3)o2)c1 as the molecule, how does the MIC [1] read?
Answer: The MIC was 10.1 µM.

Question: With CN1CC[C@H](c2c(O)cc(O)c3c(=O)cc(-c4ccccc4)oc23)[C@H](O)C1 as the molecule, how does the IC50 [22] read?
Answer: Its IC50 is 2400 nM.

Question: Which MIC [1] does the source give for O=C(Nc1nnc(-c2ccc(Cl)cc2)o1)c1ccc(SC(F)(F)F)cc1 here?
Answer: Its MIC is 5 µM.

Question: With O=C(Nc1nnc(-c2cccc(F)c2)o1)c1ccc(SC(F)(F)F)cc1 as the molecule, how does the MIC [1] read?
Answer: Its MIC is 0.08 µM.

Question: How did the MIC [1] turn out when O=C(Nc1nnc(-c2cccc(Cl)c2)o1)c1ccc(SC(F)(F)F)cc1 was run?
Answer: Its MIC is 0.08 µM.

Question: What does the source list for Cc1ncc([N+](=O)[O-])n1CCO [METRONIDAZOLE]?
Answer: MIC [1]: 1.46 µM; MIC [2]: 1.46 µM; MIC [3]: 0.7 µM; MIC [4]: 0.7 µM; MIC [5]: 0.7 µM; MIC [6]: 1.46 µM; MIC [7]: 1.46 µM; MIC [8]: 1.46 µM; MIC [21]: > 374 µM; MIC [15]: > 374 µM; MIC [9]: > 373.9 µM; MIC [10]: > 373.9 µM; MIC [11]: > 373.9 µM; MIC [12]: 5.84 µM; MIC [13]: 11.68 µM; MIC [14]: 5.84 µM

Question: How did the MIC [1] turn out when O=C(Nc1nnc(-c2ccc(F)cc2)o1)c1ccc(SC(F)(F)F)cc1 was run?
Answer: Its MIC is 10.4 µM.

Question: O=C(Nc1nnc(-c2ccccc2F)o1)c1ccc(SC(F)(F)F)cc1 was tested. Which MIC [1] did it give?
Answer: The MIC was 10.4 µM.
